Laboratory results published in ChEMBL document CHEMBL1155815, “Design, synthesis, and biological evaluation of Mannich bases of heterocyclic chalcone analogs as cytotoxic agents” (Bioorg Med Chem, 2008).
Converted amounts (≈) assume the structure as drawn. The source made the active and inactive calls. The rule behind the calls is not given here.

Key:
Format in all cases: functional, cell-based
[1] = tested on: KB; experiment: Cytotoxicity against human KB cells after 3 days by SRB assay; settings: for EC50: 72 h
How it was run: (§1)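 Cells grown in RPMI-1640 with HEPES, 0.25% sodium bicarbonate, 10% FBS and kanamycin. Freshly trypsinized cells were seeded at 1500–7500 per well and compounds added from DMSO-diluted stock. After 3 days, attached cells were fixed with cold 50% TCA, stained with 0.4% SRB, and absorbance read after dye solubilization. EC50 = 50% growth reduction, averaged over ≥3 independent determinations.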

[2] = tested on: PC-3; experiment: Cytotoxicity against human PC3 cells after 3 days by SRB assay; settings: for EC50: PC-3, 72 h; how it was run: as §1
[3] = tested on: MCF7; experiment: Cytotoxicity against human MCF7 cells after 3 days by SRB assay; settings: for EC50: MCF7, 72 h; how it was run: as §1
[4] = tested on: KB; experiment: Cytotoxicity against vinblastine-resistant human KB cells after 3 days by SRB assay; settings: in the assay text read “vincristine-resistant” for “vinblastine-resistant”; for EC50: 72 h; how it was run: as §1

SMILES	EC50 [1] [µg/mL]	EC50 [2] [µg/mL]	EC50 [3] [µg/mL]	EC50 [4] [µg/mL]	Activity [1]	Activity [2]	Activity [3]	Activity [4]
O=C(/C=C/c1ccccc1)c1cccc(O)c1CN1CCOCC1	0.83 (≈ 2.57 µM)	0.33 (≈ 1.02 µM)	0.28 (≈ 0.866 µM)	0.36 (≈ 1.11 µM)	–	–	–	–
COc1ccc(/C=C/C(=O)c2cccs2)c(CN2CCCCC2)c1O	2.93 (≈ 8.2 µM)	2.02 (≈ 5.65 µM)	0.11 (≈ 0.308 µM)	2.09 (≈ 5.85 µM)	–	–	–	–
COc1ccc(/C=C/C(=O)c2cccc(C)c2)c(CN2CCOCC2)c1O	1.12 (≈ 3.05 µM)	0.66 (≈ 1.8 µM)	0.42 (≈ 1.14 µM)	0.6 (≈ 1.63 µM)	–	–	–	–
O=C(/C=C/c1ccccn1)c1ccc(CN2CCOCC2)c(O)c1	1.3 (≈ 4.01 µM)	0.83 (≈ 2.56 µM)	0.43 (≈ 1.33 µM)	0.68 (≈ 2.1 µM)	–	–	–	–
O=C(/C=C/c1cccs1)c1cccc(O)c1CN1CCOCC1	2.84 (≈ 8.62 µM)	1.09 (≈ 3.31 µM)	1.66 (≈ 5.04 µM)	2.15 (≈ 6.53 µM)	–	–	–	–
O=C(/C=C/c1ccncc1)c1ccc(CN2CCOCC2)c(O)c1	1.95 (≈ 6.01 µM)	1.87 (≈ 5.76 µM)	1.23 (≈ 3.79 µM)	2.62 (≈ 8.08 µM)	–	–	–	–
O=C(/C=C/c1ccco1)c1ccc(O)c(CN2CCOCC2)c1	6.12 (≈ 19.5 µM)	7.43 (≈ 23.7 µM)	4.87 (≈ 15.5 µM)	3.27 (≈ 10.4 µM)	–	–	–	–
O=C(/C=C/c1ccccn1)c1ccc(O)c(CN2CCOCC2)c1	0.73 (≈ 2.25 µM)	0.31 (≈ 0.956 µM)	0.12 (≈ 0.37 µM)	0.3 (≈ 0.925 µM)	–	–	–	–
CC(C)Oc1ccc(C(=O)/C=C/c2cccs2)c(O)c1CN1CCOCC1	5.12 (≈ 13.2 µM)	2.8 (≈ 7.23 µM)	0.66 (≈ 1.7 µM)	1.45 (≈ 3.74 µM)	–	–	–	–
CCOc1cc(O)c(C(=O)/C=C/c2ccccn2)cc1CN1CCOCC1	5.72 (≈ 15.5 µM)	3.14 (≈ 8.52 µM)	4.13 (≈ 11.2 µM)	5.55 (≈ 15.1 µM)	–	–	–	–
O=C(/C=C/c1cccnc1)c1ccc(CN2CCOCC2)c(O)c1	2.17 (≈ 6.69 µM)	0.9 (≈ 2.77 µM)	0.67 (≈ 2.07 µM)	1.17 (≈ 3.61 µM)	–	–	–	–
O=C(/C=C/c1ccccn1)c1ccc(CN2CCOCC2)c(O)c1CN1CCOCC1	0.82 (≈ 1.94 µM)	0.44 (≈ 1.04 µM)	0.46 (≈ 1.09 µM)	0.71 (≈ 1.68 µM)	–	–	–	–
COc1cc(O)c(C(=O)/C=C/c2ccco2)cc1CN1CCOCC1	13.5 (≈ 39.4 µM)	16.8 (≈ 48.9 µM)	1.51 (≈ 4.4 µM)	8.12 (≈ 23.6 µM)	–	–	–	–
O=C(/C=C/c1ccncc1)c1ccc(O)c(CN2CCOCC2)c1	0.74 (≈ 2.28 µM)	0.1 (≈ 0.308 µM)	0.15 (≈ 0.462 µM)	0.41 (≈ 1.26 µM)	–	–	–	–
COc1cc(O)c(C(=O)/C=C/c2ccccc2)cc1CN1CCOCC1	14.9 (≈ 42.2 µM)	0.78 (≈ 2.21 µM)	0.03 (≈ 0.0849 µM)	3.5 (≈ 9.9 µM)	–	–	–	–
O=C(/C=C/c1cccs1)c1ccc(O)c(CN2CCOCC2)c1	5.14 (≈ 15.6 µM)	6.49 (≈ 19.7 µM)	5.62 (≈ 17.1 µM)	2.58 (≈ 7.83 µM)	–	–	–	–
CCOc1cc(O)c(C(=O)/C=C/c2sccc2C)cc1CN1CCOCC1	–	–	–	–	inactive	inactive	inactive	inactive
Cc1ccsc1/C=C/C(=O)c1cccc(O)c1CN1CCOCC1	5.7 (≈ 16.6 µM)	2.73 (≈ 7.95 µM)	1.12 (≈ 3.26 µM)	1.64 (≈ 4.78 µM)	–	–	–	–

SMILES	EC50 [1] [µg/mL]	EC50 [2] [µg/mL]	EC50 [3] [µg/mL]	EC50 [4] [µg/mL]	Activity [1]	Activity [2]	Activity [3]	Activity [4]
COc1ccc(/C=C/C(=O)c2cc(CN3CCOCC3)c(OC)cc2O)cc1	9.6 (≈ 25 µM)	8.11 (≈ 21.2 µM)	2.74 (≈ 7.15 µM)	6.58 (≈ 17.2 µM)	–	–	–	–
O=C(/C=C/c1ccco1)c1cccc(O)c1CN1CCOCC1	5.63 (≈ 18 µM)	3.8 (≈ 12.1 µM)	4.7 (≈ 15 µM)	5.77 (≈ 18.4 µM)	–	–	–	–
O=C(/C=C/c1ccccc1)c1ccc(O)c(CN2CCOCC2)c1	2.11 (≈ 6.52 µM)	0.18 (≈ 0.557 µM)	0.15 (≈ 0.464 µM)	0.69 (≈ 2.13 µM)	–	–	–	–
O=C(/C=C/c1ccccn1)c1ccc(O)c(CN2CCOCC2)c1O	1.54 (≈ 4.52 µM)	0.95 (≈ 2.79 µM)	0.08 (≈ 0.235 µM)	0.8 (≈ 2.35 µM)	–	–	–	–
COc1ccc(C(=O)/C=C/c2ccccn2)c(O)c1CN1CCOCC1	3.41 (≈ 9.62 µM)	10.5 (≈ 29.7 µM)	0.25 (≈ 0.705 µM)	1.13 (≈ 3.19 µM)	–	–	–	–
COc1ccc(/C=C/C(=O)c2cccnc2)c(CN2CCCCC2)c1O	6.14 (≈ 17.4 µM)	6.77 (≈ 19.2 µM)	0.3 (≈ 0.851 µM)	2.64 (≈ 7.49 µM)	–	–	–	–
CC(C)Oc1cc(O)c(C(=O)/C=C/c2cccs2)cc1CN1CCOCC1	9.44 (≈ 24.4 µM)	4.04 (≈ 10.4 µM)	0.24 (≈ 0.619 µM)	5.02 (≈ 13 µM)	–	–	–	–
O=C(/C=C/c1cccnc1)c1ccc(O)c(CN2CCOCC2)c1	2.11 (≈ 6.5 µM)	0.68 (≈ 2.1 µM)	0.29 (≈ 0.894 µM)	0.69 (≈ 2.13 µM)	–	–	–	–
CC(C)=CCOc1ccc(C(=O)/C=C/c2sccc2C)c(O)c1CN1CCOCC1	8.43 (≈ 19.7 µM)	–	3.19 (≈ 7.46 µM)	7.21 (≈ 16.9 µM)	–	inactive	–	–
O=C(/C=C/c1ccccn1)c1cc(CN2CCOCC2)c(O)c(CN2CCOCC2)c1	2.31 (≈ 5.45 µM)	1.72 (≈ 4.06 µM)	1.34 (≈ 3.16 µM)	2.27 (≈ 5.36 µM)	–	–	–	–
COc1cc(O)c(C(=O)/C=C/c2cccnc2)cc1CN1CCOCC1	–	0.84 (≈ 2.37 µM)	0.1 (≈ 0.282 µM)	4.64 (≈ 13.1 µM)	inactive	–	–	–
COc1ccc(/C=C/C(=O)c2ccco2)c(CN2CCCCC2)c1O	5.18 (≈ 15.2 µM)	3.07 (≈ 8.99 µM)	0.47 (≈ 1.38 µM)	2.61 (≈ 7.64 µM)	–	–	–	–
CCOc1cc(O)c(C(=O)/C=C/c2ccco2)cc1CN1CCOCC1	–	–	20 (≈ 56 µM)	–	inactive	inactive	–	inactive
CCOc1cc(O)c(C(=O)/C=C/c2ccccc2)cc1CN1CCOCC1	–	6.72 (≈ 18.3 µM)	5.24 (≈ 14.3 µM)	9.92 (≈ 27 µM)	inactive	–	–	–
COc1cc(O)c(C(=O)/C=C/c2cccs2)cc1CN1CCOCC1	7.75 (≈ 21.6 µM)	6.6 (≈ 18.4 µM)	3.12 (≈ 8.68 µM)	6.25 (≈ 17.4 µM)	–	–	–	–
Cc1ccsc1/C=C/C(=O)c1cc(CN2CCOCC2)c(O)c(CN2CCOCC2)c1	9.92 (≈ 22.4 µM)	12.1 (≈ 27.3 µM)	16.2 (≈ 36.6 µM)	12 (≈ 27.1 µM)	–	–	–	–
CCOc1cc(O)c(C(=O)/C=C/c2cccnc2)cc1CN1CCOCC1	–	–	10.6 (≈ 28.8 µM)	–	inactive	inactive	–	inactive
CCOc1cc(O)c(C(=O)/C=C/c2ccc(C)o2)cc1CN1CCOCC1	–	–	–	–	inactive	inactive	inactive	inactive
